Data reported in publication PMC2745912 (The Journal of neuroscience : the official journal of the …, 2009).

Tests used:
Abcg2 [1] = target: T1, Abcg2 (Mus musculus, UniProt Q7TMS5); format: in vivo
T1 sequence (Q7TMS5 1-657): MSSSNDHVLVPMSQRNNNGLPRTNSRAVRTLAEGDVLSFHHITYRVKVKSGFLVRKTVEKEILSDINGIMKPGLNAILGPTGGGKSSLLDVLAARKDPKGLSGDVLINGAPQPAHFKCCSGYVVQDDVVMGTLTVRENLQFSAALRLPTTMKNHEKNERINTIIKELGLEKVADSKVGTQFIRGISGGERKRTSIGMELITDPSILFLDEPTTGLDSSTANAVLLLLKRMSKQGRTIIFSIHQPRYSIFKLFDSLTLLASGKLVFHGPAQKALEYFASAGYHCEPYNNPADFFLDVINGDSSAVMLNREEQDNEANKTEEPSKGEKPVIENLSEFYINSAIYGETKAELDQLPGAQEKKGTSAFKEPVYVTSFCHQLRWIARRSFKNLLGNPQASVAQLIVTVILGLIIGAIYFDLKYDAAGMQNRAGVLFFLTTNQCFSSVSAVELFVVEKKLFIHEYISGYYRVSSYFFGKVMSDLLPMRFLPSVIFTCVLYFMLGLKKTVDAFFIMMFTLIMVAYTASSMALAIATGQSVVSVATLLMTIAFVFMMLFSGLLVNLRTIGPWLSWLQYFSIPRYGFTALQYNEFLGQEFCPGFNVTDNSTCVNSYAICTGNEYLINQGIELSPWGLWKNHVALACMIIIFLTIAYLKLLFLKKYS
Outline: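 Peptides were Cy5.5-labeled via NHS ester kit. Adult KO/wt pairs were matched for age, sex and weight and shaved under isoflurane. Pairs received equal labeled peptide (65 or 200 μg) by tail vein. Heads were imaged live (1.5 mm resolution) at 15 min and 2, 4, 6, 8 and/or 24 h. Brains were saline-perfused and scanned ex vivo (1 mm). Excitation: 670 nm pulsed laser diode, 80 MHz, 12 ps.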

hABCG2 = target: T2, hABCG2 (Homo sapiens, UniProt Q9UNQ0); format: cell-based; conditions: empty vector-transfected HEK293; 5 μM Aβ1-40; Hoechst 33342; data not shown
T2 sequence (Q9UNQ0 1-655): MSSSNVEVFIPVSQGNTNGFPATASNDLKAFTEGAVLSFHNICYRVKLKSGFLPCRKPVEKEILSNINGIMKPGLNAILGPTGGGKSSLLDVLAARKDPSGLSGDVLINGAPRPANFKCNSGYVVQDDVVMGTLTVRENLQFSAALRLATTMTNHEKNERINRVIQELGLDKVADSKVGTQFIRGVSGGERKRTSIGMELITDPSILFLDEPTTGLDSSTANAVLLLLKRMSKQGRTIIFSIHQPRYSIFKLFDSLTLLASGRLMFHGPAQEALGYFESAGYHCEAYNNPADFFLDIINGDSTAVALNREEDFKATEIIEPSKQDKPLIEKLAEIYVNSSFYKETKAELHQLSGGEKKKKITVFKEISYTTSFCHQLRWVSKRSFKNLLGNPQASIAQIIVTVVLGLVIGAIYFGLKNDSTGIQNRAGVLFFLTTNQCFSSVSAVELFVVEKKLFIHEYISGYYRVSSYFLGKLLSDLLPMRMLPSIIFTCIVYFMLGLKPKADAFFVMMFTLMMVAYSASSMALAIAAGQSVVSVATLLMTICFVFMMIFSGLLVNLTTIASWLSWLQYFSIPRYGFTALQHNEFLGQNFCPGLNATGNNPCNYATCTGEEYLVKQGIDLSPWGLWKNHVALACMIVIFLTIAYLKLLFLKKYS

Abcg2 [2] = target: T1, Abcg2; format: in vivo; conditions: after intravenous injection; brain sections stained with 6E10
Outline: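 Mice received i.v. Cy5.5-labeled Aβ1–40 and underwent optical imaging, then saline perfusion. Brains were OCT-embedded and frozen-sectioned at 10 μm. Sections were immunostained with anti-Aβ 6E10 plus secondary antibody; control sections got secondary antibody only. Vessels were marked with fluorescein-labeled tomato lectin.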

ABCG2 expression in HBEC = experiment: ABCG2 expression in human brain endothelial cells; format: cell-based; conditions: 50 units of either cytokine; data not shown

“Aβ1-40: Synthetic Aβ1-40 peptide purchased from Biopeptides Co., Inc” was tested, and the “more peptide transported into the brain in the absence of Abcg2” value (Abcg2 [1]; Abcg2 KO vs wt mice, i.v. injection of Cy5.5-labeled peptide) was 20~37% and the “effect of Aβ1-40 peptides on drug uptake in empty vector-transfected cells” value (hABCG2) was “did not significantly affect”.
For “Cy5.5-labeled Aβ1-40: Synthetic Aβ1-40 labeled with fluorescent dye Cy5.5 using Cy5.5 Mono NHS ester kit”, the “brain fluorescence concentration, Abcg2 KO vs wt animals” value (Abcg2 [1]; 65 μg/mouse i.v., two pairs of mice, data not shown) was “comparatively higher” and the “Aβ immunofluorescence in brains of Abcg2 KO mice compared to wt mice” value (Abcg2 [2]) was “strongly enhanced”.
With IL-1β: pro-inflammatory cytokine the “ABCG2 expression in HBEC after cytokine” value (ABCG2 expression in HBEC) was “no changes in ABCG2 expression”.
TNF-α was tested, and the “ABCG2 expression in HBEC after cytokine” value (ABCG2 expression in HBEC) was “no changes in ABCG2 expression”.
